Assay outcomes deposited in PubChem BioAssay by several laboratories.
Most compounds without a hit are left out; they make up all but 1.9% or so of the library.
Hck Nef HTS = inhibitors of Nef-activated human Hck kinase, primary screen, biochemical, Z-Lyte FRET, 384-well, Hck-YEEI. Tyrosine-protein kinase HCK (Homo sapiens), P08631. Recombinant Hck-YEEI plus Nef, Z-Lyte FRET kinase assay. inhibition, % at 20 µM. 0.68% of 220,000 active;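 active = Hck-Nef kinase inhibition above about 50%, limit read from the data; inactive = inhibition below that limit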;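 note: 0% = DMSO with Hck plus Nef and 100% = Hck alone without Nef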
Target sequence (P08631 whole entry, looked up): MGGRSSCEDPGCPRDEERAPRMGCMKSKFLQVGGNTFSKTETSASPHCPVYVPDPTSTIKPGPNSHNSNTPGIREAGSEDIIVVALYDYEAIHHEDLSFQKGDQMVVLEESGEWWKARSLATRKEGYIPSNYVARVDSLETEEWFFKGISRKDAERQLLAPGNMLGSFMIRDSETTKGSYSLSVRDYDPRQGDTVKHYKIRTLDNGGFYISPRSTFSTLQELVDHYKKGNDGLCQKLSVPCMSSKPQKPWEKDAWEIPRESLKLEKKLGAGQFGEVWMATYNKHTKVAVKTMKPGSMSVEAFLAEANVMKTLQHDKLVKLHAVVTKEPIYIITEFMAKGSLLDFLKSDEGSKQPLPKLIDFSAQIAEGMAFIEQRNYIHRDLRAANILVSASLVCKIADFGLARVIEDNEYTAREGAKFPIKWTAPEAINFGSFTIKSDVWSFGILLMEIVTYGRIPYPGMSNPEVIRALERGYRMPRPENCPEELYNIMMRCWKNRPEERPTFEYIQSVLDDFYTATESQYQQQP
RanGTP-Impb inh = inhibitors of RanGTP-importin-beta interaction, primary screen, biochemical, FRET, CFP-Ran, YFP-importin-beta, homogeneous. cell-free CFP-Ran/YFP-importin-beta FRET ratio. inhibition, % (concentration not given with the values). 1.1% of 300,000 active;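 active = more than half of the replicate wells show a fall in the fluorescence ratio signal beyond about 16%, limit read from the data, passing the limit was not always enough; inconclusive = exactly half of the replicate wells pass the set limit; inactive = fewer than half of replicates pass the limit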;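 note: 0% = DMSO wells and 100% = Ran loaded with GDP instead of GTP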
Runt-CBFb FRET = inhibitors of RUNX1 Runt–CBFb binding, primary screen, biochemical, FRET, Cerulean-Runt, Venus-CBFb, uHTS; Cerulean-Runt/Venus-CBFb FRET ratio 530/480, 1 h; 0.46% of 220,000 active; inhibition, % at 20 µM;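 active = inhibition over about 50% at 20 µM in the single-dose screen, limit read from the data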;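 note: 0% = DMSO wells and 100% = excess unlabeled CBFb competitor control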
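Measured by: fluorescence energy transfer, 422 nm excitation, 530/480 nm emission; test system: Cerulean-tagged RUNX1 Runt domain (FRET donor) fusion protein; buffer or medium: Tris pH 7.5 buffer with BSA; compound: one dose, 20 µM compound, 1% DMSO; times: two 1 h room-temperature incubations shielded from light; benchmarks: unlabeled CBFb 5 µM, positive control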
Runt-SMMHC FRET = inhibitors of RUNX1 Runt–CBFb-SMMHC binding, primary screen, biochemical, FRET, Cerulean-Runt, Venus-CBFb-SMMHC, uHTS; inhibition, % at 20 µM; 0.74% of 220,000 active; Cerulean-Runt/Venus-CBFb-SMMHC FRET ratio 530/480, 1 h; Runt-related transcription factor 1 (Homo sapiens) + Core-binding factor subunit beta …;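 active = mean inhibition across duplicate retests at 20 µM reaching about 50%, limit read from the data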;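 note: 0% = DMSO wells and 100% = wells with excess untagged CBFb-SMMHC; inhibitors lower the FRET ratio by blocking Runt binding to CBFb-SMMHC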
Tb hexokinase = Trypanosoma brucei hexokinase 1 inhibitors, primary screen, biochemical, G6PDH-coupled NADH absorbance, MLSCN library; inhibition, % at 10 µM; recombinant TbHK1, G6PDH-coupled NADH A340; 0.11% of 220,000 active;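 active = inhibition of 50% or more in the single-dose primary screen; inactive = inhibition below 50%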
RUNX1 CBFb TR = inhibitors of RUNX1 Runt–CBFb binding, biochemical, TR-FRET. shares compounds with Runt-CBFb FRET. 20% of 480 active. TR-FRET RUNX1 Runt domain-CBFb binding. inhibition, % at 20 µM; in the data active = inhibition above about 40%
YIC FRET counter = YIC intramolecular FRET probe signal interference, dose response, counter-screen for RanGTP-importin-beta inhibitor project, biochemical, fluorescence FRET; Purified YIC probe, intramolecular FRET ratio YFP/CFP; 40% of 1,000 active; AID 435026, 2010; shares compounds with RanGTP-Impb inh; IC50, µM;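 active = fitted half-maximal inhibitory concentration no more than tenfold above the top dose tested; inconclusive = flat fit with 30 to 70% activity, or poor fit; inactive = half-maximal concentration beyond tenfold above the top dose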
* hit, by the source's call; ? = inconclusive; / = not tested or not shown.

SMILES	Hck Nef HTS	RanGTP-Impb inh	Runt-CBFb FRET	Runt-SMMHC FRET	Tb hexokinase	RUNX1 CBFb TR	others
O=C(Oc1c(Br)cc(C(=S)N2CCOCC2)cc1Br)c1ccc(Cl)cc1	-1	17*	50*	24	-6	-11	YIC FRET counter=>50
O=C1CCCC2=C1C(c1ccc(O)c(O)c1)c1c(ccc3ncccc13)N2 (centres undefined)	22	5	51*	41	-11	44*
CCCCNS(=O)(=O)c1ccc(NC(=O)C(Sc2ccccc2)c2ccccc2)cc1 (centres undefined)	3	-4	1	-2	7	/
CCOC(=O)C1=C(C)N=c2s/c(=C3\C(=O)Nc4ccccc43)c(=O)n2C1c1ccc2c(c1)OCO2 (centres undefined)	2	-2	16	-4	-10	/
NC(=O)c1sc2nc3c(c(-c4ccco4)c2c1N)CCCC3	1	1	8	-23	-9	/
O=C(NC(NC(=O)c1ccccc1)C(=O)c1ccccc1)c1ccccc1	15	-2	0	5	3	/
O=C(Cn1c2ccccc2c(=O)c2ccccc21)N/N=C/c1ccc(N2CCCC2)c([N+](=O)[O-])c1	37	28*	76*	133*	-26	-1	YIC FRET counter=>50
Cc1cc(Cl)c2oc(C(=O)N3CCCCC3CCN3CCCC3=O)c(C)c2c1 (centres undefined)	/	-3	/	/	/	/
Cn1c(SCC(=O)N2CCCC2=O)nc2ccccc21	19	4	1	-1	-3	/
C/C(=N\NC(=O)Cn1nc(C)cc1C)c1ccc([N+](=O)[O-])cc1	10	-1	-2	1	-34	/
Cc1ccccc1N=Cc1cc2c(cc1O)OC(N)=C(C#N)C2c1ccccc1 (centres undefined)	6	30*	71*	109*	-20	0
Cc1nc2ccccn2c1-c1ccnc(=S)[nH]1	-45	1	60*	40	-35	20
Cc1ccc(N=Cc2cc3c(cc2O)OC(N)=C(C#N)C3c2ccccc2)cc1 (centres undefined)	5	43*	79*	117*	-26	4	YIC FRET counter=>50
Cc1ccc(Nc2nc(-c3c(C)nc4ccccn34)cs2)cc1	1	?	4	-3	-16	/
COc1ccc(S(=O)(=O)N2CCCC2CNC(=O)C(=O)Nc2ccc(C)cc2)cc1 (centres undefined)	/	-1	/	/	/	/
Cc1ccc2c(c1)C(=O)CCN2	5	?	-41	-152	9	/
CCOC(=O)[C@@H]1[C@H]2COc3ccccc3[C@H]2N2C(=O)N(c3ccc(OC)cc3)C(=O)[C@]12C	/	-2	/	/	/	/
COc1ccc(-c2c(C)sc(NC(=O)c3ccnn3C)c2C#N)cc1	4	25*	57*	18	-13	-52	YIC FRET counter=>50
CCc1ccc(N2C(=O)C(Cl)=C(N3CCCCCC3)C2=O)cc1	/	-2	/	/	/	/
CCn1nc(NC(=O)c2ccccn2)c2cc3cccc(C)c3nc21	5	38*	60*	39	-5	-17	YIC FRET counter=0.86*
O=Cc1ccc(OC(=O)Cc2ccc(F)cc2)cc1	/	0	/	/	/	/
COc1ccc(NC(=O)N2CCN(C(=O)Nc3ccc(OC)cc3)CC2)cc1	7	-4	1	0	-3	/
CC1CCCN(c2nc3ccccc3nc2C(C#N)S(=O)(=O)c2ccccc2)C1 (centres undefined)	0	-3	-14	-47	-4	/
COc1cc(C(=O)N2CCN(C(=O)c3cc(-c4ccccc4)n[nH]3)CC2)cc(OC)c1OC	/	1	/	/	/	/
O=C1NC(c2ccccc2O)Nc2ccccc21 (centres undefined)	/	3	/	/	/	/
SMILES	Hck Nef HTS	RanGTP-Impb inh	Runt-CBFb FRET	Runt-SMMHC FRET	Tb hexokinase	RUNX1 CBFb TR	others
O=c1[nH]c(C2CCN(S(=O)(=O)c3ccccc3F)CC2)nc2c1nnn2Cc1ccc2c(c1)OCCO2	/	12	/	/	/	/
COc1cccc(C(=O)NC2CCN(CC(=O)Nc3cccc(C)c3C)CC2)c1	19	4	2	-2	-6	/
C=CCn1c(N)c(C(=O)OC(C)CC)c2nc3ccccc3nc21 (centres undefined)	30	35*	66*	123*	-19	28	YIC FRET counter=22*
Cc1cccc(C2NC(=O)c3c(sc(C)c3C)N2)c1O (centres undefined)	2	-2	51*	4	-4	-17
COc1cc(/C=C2\SC(=O)N(c3cccc(Cl)c3)C2=O)cc([N+](=O)[O-])c1O	45	/	0	-12	9	/
CN1CCc2c(sc(/N=C/c3c[nH]c4ccccc34)c2C(N)=O)C1	15	46*	53*	14	-20	-42
COc1ccc(S(=O)(=O)N2CCOc3ccccc32)cc1	/	-1	/	/	/	/
COc1ccc(C(=O)NCc2nnc(SCC(=O)Nc3nc4ccccc4s3)o2)cc1	1	1	57*	-3	28	-23
Cc1ccc(C)c(OCc2cc(C(=O)N3CCN(c4ccccc4C)CC3C)no2)c1 (centres undefined)	/	2	/	/	/	/
Cc1ccn(-c2cc(O)c(-n3ccc(C)n3)cc2O)n1	8	8	64*	25	5	37
CN1CCc2c(sc3ncn4nc(-c5ccccc5O)nc4c23)C1	2	/	57*	125*	-13	-2
CN1CCN(C(=S)C(=O)Nc2ccc(Br)cc2)CC1	-45	-5	55*	28	-3	14
CC1=C(C(=O)Nc2cc(C(=O)N3CCC(C)CC3)ccc2C)SCCO1	/	1	/	/	/	/
COCCNC(=O)/C(C#N)=C/c1ccc(OC(=O)c2cccs2)c(OC)c1	22	1	-2	1	-29	/
Cc1ccc(C(=O)NNc2c3ccccc3nc3ccccc23)cc1	8	39*	73*	28	-10	-9	YIC FRET counter=>50
NC(=O)CSc1nnc(-c2cc(-c3ccc(Cl)cc3)nc3ccccc23)o1	5	2	-4	-4	-24	/
Cc1[nH]c2ccccc2c1N=Nc1ccccc1C(=O)O	-2	5	52*	-20	29	17
C=CCOC(=O)C1=C(C)N=c2s/c(=C3\C(=O)N(CC(=O)O)c4ccccc43)c(=O)n2C1c1ccc(OC)cc1 (centres undefined)	49	-4	53*	-35	14	29
CCc1ccc(N2C(=O)C(Cl)=C(N3CCOCC3)C2=O)cc1	16	-2	68*	70	-1	12
FC(F)Oc1ccc(-c2csc(NNC3=NCCCCC3)n2)cc1	2	0	55*	28	2	6
CCOCCCNC(=S)NCCNc1nc2c(C)cccc2cc1C#N	11	21*	68*	93*	-7	30	YIC FRET counter=32*
COc1ccc(S(=O)(=O)N(C(=O)c2ccco2)c2cc3sc(=O)oc3c3ccccc23)cc1	3	4	9	43	-2	/
